In ChEMBL document CHEMBL1145751, “Discovery of (aryloxopropenyl)pyrrolyl hydroxyamides as selective inhibitors of class IIa histone deacetylase homologue HD1-A” (J Med Chem, 2003):
Non-standard residues stand in square brackets, D forms with d. Residues, ends and D or L forms follow the SMILES beside them. ξ: configuration not given here. Aoe(9ξ) = N[C@@H](CCCCCC(=O)C1CO1)C(=O)O; dPip = O=C(O)[C@H]1CCCCN1

How the values were obtained:
[1] = Inhibitory activity against maize Histone deacetylase 1-B; parameters: species or system Zea mays
[2] = Inhibitory activity afgainst maize Histone deacetylase 1-A; parameters: species or system Zea mays
[3] = Fold selectivity for classIIa HDAC
Histone deacetylase HD2 = biological target: T1, Histone deacetylase HD2 (Zea mays, UniProt Q94F81); test: Tested for maize Histone deacetylase 2 inhibitory activity
T1 sequence (Q94F81 whole entry): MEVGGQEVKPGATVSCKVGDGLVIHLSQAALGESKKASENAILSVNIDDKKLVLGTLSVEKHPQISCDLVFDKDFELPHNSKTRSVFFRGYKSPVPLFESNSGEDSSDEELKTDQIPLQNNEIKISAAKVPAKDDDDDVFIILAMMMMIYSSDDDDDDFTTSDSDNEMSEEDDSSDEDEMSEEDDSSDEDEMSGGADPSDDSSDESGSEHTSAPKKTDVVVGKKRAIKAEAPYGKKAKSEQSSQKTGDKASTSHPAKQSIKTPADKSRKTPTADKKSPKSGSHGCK
Outline: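 Purified maize HD2 enzyme was incubated with compounds and [³H]-acetate pre-labeled chicken reticulocyte histones (added from a 4 mg/mL stock) for 30 min at 30 °C. The reaction was stopped with HCl/acetate, and released [³H]-acetate was extracted into ethyl acetate. The upper phase was counted by liquid scintillation. IC50 is the mean of at least three separate experiments.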

[4] = biological target: T2, Protein deacetylase HDAC6 (Homo sapiens, UniProt Q9UBN7); test: (§1) Tested for inhibition of Histone deacetylase 6 induced acetylated tubulin in mammalian cells.; assay type: cell-based
T2 sequence (Q9UBN7 whole entry): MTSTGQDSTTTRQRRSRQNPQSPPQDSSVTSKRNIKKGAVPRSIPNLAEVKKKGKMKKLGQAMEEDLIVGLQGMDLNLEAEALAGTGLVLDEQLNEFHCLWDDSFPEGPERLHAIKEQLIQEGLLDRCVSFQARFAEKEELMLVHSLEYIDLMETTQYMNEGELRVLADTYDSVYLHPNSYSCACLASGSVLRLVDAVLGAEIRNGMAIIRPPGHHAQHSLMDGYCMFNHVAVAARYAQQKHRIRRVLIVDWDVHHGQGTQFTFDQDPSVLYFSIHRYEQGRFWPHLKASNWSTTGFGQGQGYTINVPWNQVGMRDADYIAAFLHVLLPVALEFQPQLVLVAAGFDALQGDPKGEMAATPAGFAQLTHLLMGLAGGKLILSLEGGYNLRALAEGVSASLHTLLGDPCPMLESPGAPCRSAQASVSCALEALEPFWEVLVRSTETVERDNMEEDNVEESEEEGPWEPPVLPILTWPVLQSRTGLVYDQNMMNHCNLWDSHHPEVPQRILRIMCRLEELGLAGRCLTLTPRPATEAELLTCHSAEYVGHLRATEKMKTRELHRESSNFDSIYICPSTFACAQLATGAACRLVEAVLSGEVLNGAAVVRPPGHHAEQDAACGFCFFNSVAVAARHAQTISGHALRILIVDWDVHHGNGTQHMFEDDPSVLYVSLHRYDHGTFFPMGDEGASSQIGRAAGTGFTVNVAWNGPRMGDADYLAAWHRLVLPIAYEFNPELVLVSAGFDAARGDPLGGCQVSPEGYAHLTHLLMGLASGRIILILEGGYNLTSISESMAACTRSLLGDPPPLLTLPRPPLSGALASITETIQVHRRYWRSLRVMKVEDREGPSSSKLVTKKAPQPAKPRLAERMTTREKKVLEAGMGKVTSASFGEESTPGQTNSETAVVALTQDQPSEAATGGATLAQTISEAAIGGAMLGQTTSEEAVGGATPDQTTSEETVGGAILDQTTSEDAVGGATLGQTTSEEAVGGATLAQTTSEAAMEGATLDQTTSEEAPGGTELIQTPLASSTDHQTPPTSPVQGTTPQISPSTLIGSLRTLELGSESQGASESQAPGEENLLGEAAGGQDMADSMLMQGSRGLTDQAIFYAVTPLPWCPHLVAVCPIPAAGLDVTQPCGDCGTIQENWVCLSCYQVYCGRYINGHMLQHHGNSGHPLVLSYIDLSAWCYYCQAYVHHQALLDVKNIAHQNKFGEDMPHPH

Histone deacetylase 4 = Histone deacetylase 4 (Homo sapiens, UniProt P56524); test: Inhibition of Histone deacetylase 4 in mammalian cells.; assay type: cell-based
Histone deacetylase 1 [5] = biological target: T3, Histone deacetylase 1 (Homo sapiens, UniProt Q13547); test: Inhibition of Histone deacetylase 1 induced acetylated histone in mammalian cells.; assay type: cell-based
Histone deacetylase 1 [6] = biological target: T3, Histone deacetylase 1; test: Inhibition of Histone deacetylase 1 induced acetylated histone in mammalian cells; assay type: cell-based
[7] = as §1; assay type: cell-based
[8] = Inhibition of Histone deacetylase 4 in mammalian cells; assay type: cell-based

T3 sequence (Q13547 whole entry): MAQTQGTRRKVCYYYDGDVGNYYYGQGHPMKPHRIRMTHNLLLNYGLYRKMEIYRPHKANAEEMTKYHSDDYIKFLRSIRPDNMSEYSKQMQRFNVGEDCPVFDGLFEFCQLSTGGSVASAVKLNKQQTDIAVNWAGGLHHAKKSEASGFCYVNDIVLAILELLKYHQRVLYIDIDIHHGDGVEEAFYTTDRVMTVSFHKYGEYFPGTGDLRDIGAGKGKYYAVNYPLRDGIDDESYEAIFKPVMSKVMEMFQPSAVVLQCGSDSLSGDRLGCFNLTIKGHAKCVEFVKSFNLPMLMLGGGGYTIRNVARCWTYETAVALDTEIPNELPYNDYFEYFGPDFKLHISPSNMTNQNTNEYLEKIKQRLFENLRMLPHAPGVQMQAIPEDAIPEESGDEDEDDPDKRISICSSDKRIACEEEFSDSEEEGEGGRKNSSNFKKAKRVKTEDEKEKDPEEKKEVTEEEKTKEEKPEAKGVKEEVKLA
Sequence of Histone deacetylase 4 (P56524 whole entry): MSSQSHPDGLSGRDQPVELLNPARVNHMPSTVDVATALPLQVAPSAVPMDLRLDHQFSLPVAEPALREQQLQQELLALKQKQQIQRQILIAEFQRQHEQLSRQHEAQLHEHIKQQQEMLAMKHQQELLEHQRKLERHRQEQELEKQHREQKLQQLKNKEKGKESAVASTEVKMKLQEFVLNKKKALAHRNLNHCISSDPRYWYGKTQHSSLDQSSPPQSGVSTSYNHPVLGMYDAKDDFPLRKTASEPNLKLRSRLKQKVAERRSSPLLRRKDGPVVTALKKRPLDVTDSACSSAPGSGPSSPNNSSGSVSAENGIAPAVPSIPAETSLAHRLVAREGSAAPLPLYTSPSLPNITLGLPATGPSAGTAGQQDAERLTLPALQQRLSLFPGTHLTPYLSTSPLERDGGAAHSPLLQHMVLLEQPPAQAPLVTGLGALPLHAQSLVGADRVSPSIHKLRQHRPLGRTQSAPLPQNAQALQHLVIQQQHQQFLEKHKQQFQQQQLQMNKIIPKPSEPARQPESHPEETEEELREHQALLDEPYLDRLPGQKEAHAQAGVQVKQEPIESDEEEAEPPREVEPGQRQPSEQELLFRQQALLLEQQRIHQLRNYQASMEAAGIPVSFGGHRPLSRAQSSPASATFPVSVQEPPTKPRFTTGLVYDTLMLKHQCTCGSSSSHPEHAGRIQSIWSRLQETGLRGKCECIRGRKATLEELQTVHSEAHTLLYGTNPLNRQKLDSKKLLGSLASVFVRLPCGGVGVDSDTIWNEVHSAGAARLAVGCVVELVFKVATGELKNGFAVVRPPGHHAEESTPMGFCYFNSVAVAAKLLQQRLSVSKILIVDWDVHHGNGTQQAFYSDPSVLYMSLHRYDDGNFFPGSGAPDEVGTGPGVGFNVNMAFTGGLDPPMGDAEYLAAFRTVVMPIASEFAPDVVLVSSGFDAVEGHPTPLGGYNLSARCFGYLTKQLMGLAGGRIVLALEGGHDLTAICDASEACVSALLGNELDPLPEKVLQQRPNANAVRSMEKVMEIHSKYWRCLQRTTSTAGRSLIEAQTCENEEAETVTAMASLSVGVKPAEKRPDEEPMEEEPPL

`Cc1cccc(C(=O)/C=C/c2cc(/C=C/C(=O)NO)n(C)c2)c1` showed an IC50 [1] of 2.5 µM, an IC50 [2] of 0.2 µM and a Fold selectivity [3] of 12. The IC50 (Histone deacetylase HD2) was 7.9 µM.
`Cn1cc(/C=C/C(=O)c2cccc(Cl)c2)cc1/C=C/C(=O)NO` showed an IC50 [1] of 31.4 µM, an IC50 [2] of 0.4 µM and a Fold selectivity [3] of 78. It also gave an IC50 (Histone deacetylase HD2) of 24.2 µM.
In the case of `Cn1cc(/C=C/C(=O)c2ccccc2)cc1/C=C/C(=O)NO`, the IC50 [1] is reported as 0.3 µM, the IC50 [2] is reported as 0.2 µM and the IC50 (Histone deacetylase HD2) is reported as 0.28 µM.
In the case of `Cn1cc(/C=C/C(=O)c2ccc(Cl)cc2)cc1/C=C/C(=O)NO`, the IC50 [1] is reported as 29.4 µM, the IC50 [2] is reported as 18.6 µM and the IC50 (Histone deacetylase HD2) is reported as 25.2 µM.
`C[C@@H]1NC(=O)[C@H](CCCCCC(=O)C2CO2)NC(=O)[C@H]2CCCN2C(=O)[C@H](C)NC1=O` (some centres undefined) gave an EC50 [4] of 360 µM, an IC50 (Histone deacetylase 4) of 0.0003 µM and an EC50 (Histone deacetylase 1 [5]) of 0.11 µM.
In the case of `C/C=C1\NC(=O)[C@H]2CSSCC/C=C/[C@H](CC(=O)N[C@H](C(C)C)C(=O)N2)OC(=O)[C@H](C(C)C)NC1=O` [ROMIDEPSIN], the EC50 (Histone deacetylase 1 [5]) is reported as 36 µM.
For `Cn1cc(/C=C/C(=O)c2ccccc2Cl)cc1/C=C/C(=O)NO`, the IC50 [1] was 1.6 µM, the IC50 [2] was 0.05 µM and the Fold selectivity [3] was 32. For the same molecule, the IC50 (Histone deacetylase HD2) was 5.2 µM.
Molecule `Cc1ccccc1C(=O)/C=C/c1cc(/C=C/C(=O)NO)n(C)c1` has an IC50 [1] of 0.4 µM, an IC50 [2] of 0.06 µM and a Fold selectivity [3] of 7. For the same molecule, the IC50 (Histone deacetylase HD2) was 0.27 µM.
Work on `O=C(CCCCC[C@@H]1NC(=O)[C@H]2CCCCN2C(=O)[C@H](Cc2ccccc2)NC(=O)[C@H](Cc2ccccc2)NC1=O)C1CO1` (some centres undefined) [TRAPOXIN A] (cyclo(FF[dPip][Aoe(9ξ)])) yielded an EC50 [4] of 524 µM and an EC50 (Histone deacetylase 1 [6]) of 0.82 µM.
Molecule `Cc1ccc(C(=O)/C=C/c2cc(/C=C/C(=O)NO)n(C)c2)cc1` has an IC50 [1] of 4.8 µM, an IC50 [2] of 0.5 µM and a Fold selectivity [3] of 10. The IC50 (Histone deacetylase HD2) was 10.2 µM.
Molecule `CC(/C=C/C(=O)NO)=C\[C@@H](C)C(=O)c1ccc(N(C)C)cc1` [TRICHOSTATIN] has an EC50 [7] of 8.6 µM, an IC50 [1] of 0.0004 µM and an IC50 [8] of 0.038 µM. The IC50 [2] was 0.0008 µM.
For `C[C@@H]1NC(=O)[C@H](CCCCCC(=O)NO)NC(=O)[C@H]2CCCN2C(=O)[C@H](C)NC1=O`, the EC50 [4] was 19 µM, the IC50 (Histone deacetylase 4) was 0.0027 µM and the EC50 (Histone deacetylase 1 [5]) was 1.9 µM.
